According to the RNAGym collection of RNA variant scans (doi:10.1038/nmeth.2970):

B1: GFP aptamer (parent)
chain: GCUUCUGGACUGCGAUGGGAGCACGAAACGUCGUGGCGCAAUUGGGUGGGGAAAGUCCUUAAAAGAGGGCCACCACAGAAGC

Variants of: B1
Assay: HiTS-RAP
Settings: with EGFP
How it was run: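 Aptamer DNA templates carrying a T7 promoter and ter site were sequenced on an Illumina GAIIx flowcell, then transcribed in situ by T7 RNA polymerase and halted by GST-Tus (30 minutes, 37°C). Clusters were imaged after 30-minute room-temperature equilibration with EGFP-mOrange at 0.04 nM to 625 nM in fivefold steps. Intensities were decay-corrected, normalised to sequencing intensity and averaged per sequence. Kd came from weighted Hill fits per lane, geometrically averaged over three lanes, with non-rising sequences set to 125 nM.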

Row | Variant | Kd
1 | A23C | 13.2 nM
2 | A40U | 21.7 nM
3 | A40G | 4.95 nM
4 | A40C | ≥ 125 nM
5 | C37U C73U | 24 nM
6 | G30A C74U | 5.86 nM
7 | U42C C74U | 1.05 nM
8 | G30A G68A | 31.8 nM
9 | C73U | 6.59 nM
10 | C73A | 8.52 nM
11 | C73G | 7.26 nM
12 | A26G A27G | 2.12 nM
13 | A20G A28G | 15.5 nM
14 | G49U | 11.1 nM
15 | G49A | 21.5 nM
16 | G49C | 57.7 nM
17 | C32U G68A | 60.2 nM
18 | A75G A79G | 6.58 nM
19 | G69A | ≥ 125 nM
20 | G69U | 3.44 nM
21 | G69C | ≥ 125 nM
22 | A26G C73U | 5.43 nM
23 | A20G A26G | 7.96 nM
24 | C32U C74U | 11.9 nM

Row | Variant | Kd
25 | G38C | 83.5 nM
26 | G38U | 14.5 nM
27 | G38A | 28 nM
28 | C24U G68A | 54.1 nM
29 | U31C A79G | 3.52 nM
30 | C58U | 1.21 nM
31 | C58G | 29.1 nM
32 | C24U | 4.82 nM
33 | C24A | 10.6 nM
34 | C24G | 13.2 nM
35 | A20G A62G | 13.1 nM
36 | A27G C71U | 17.8 nM
37 | A28G C37U | 7.93 nM
38 | G30A C73U | 0.856 nM
39 | G51U | 28.8 nM
40 | G51C | ≥ 125 nM
41 | G51A | 8.55 nM
42 | A75G A77G | 6.48 nM
43 | A27G C37U | 3.28 nM
44 | A27G C32U | 3.03 nM
45 | A28G G68A | 32.8 nM
46 | U34A | 30.6 nM
47 | U34G | 6.01 nM
48 | U34C | 24.2 nM

Row | Variant | Kd
49 | U31C U43C | 1.5 nM
50 | C73U C74U | 7.64 nM
51 | G25A G33A | 11.9 nM
52 | A26G A41G | 2.97 nM
53 | U47C C58U | 2.94 nM
54 | U31C C58U | 1.14 nM
55 | A27G G33A | 5.11 nM
56 | G25A U31C | 3.75 nM
57 | A20G G33A | 49 nM
58 | A27G A28G | 4.44 nM
59 | U59C A77G | 0.842 nM
60 | C24U A28G | 2.43 nM
61 | C22U | 9.58 nM
62 | C22G | 29.1 nM
63 | C22A | 13.8 nM
64 | A28G U60C | 13.9 nM
65 | A20G | 8.28 nM
66 | A20U | ≥ 125 nM
67 | A20C | ≥ 125 nM
68 | G25A C74U | 4.63 nM
69 | C29G | 4.09 nM
70 | C29A | 3.32 nM
71 | C29U | 4.49 nM
72 | A41G A77G | 7.24 nM

Row | Variant | Kd
73 | C58U C70U | 4.84 nM
74 | A28G G46A | 14.2 nM
75 | A20G G30A | 30.3 nM
76 | A72U | 17.7 nM
77 | A72G | 3.33 nM
78 | A72C | ≥ 125 nM
79 | A23G U34C | 1.23 nM
80 | A27G A77G | 4.47 nM
81 | G25C | 7 nM
82 | G25U | 3.87 nM
83 | G25A | 5 nM
84 | U34C C58U | 68.2 nM
85 | U16C U59C | 7.5 nM
86 | A27G G46A | 12.7 nM
87 | A27G C58U | 0.55 nM
88 | G50A | 68 nM
89 | G50C | 67.7 nM
90 | G50U | 12.3 nM
91 | A23G U31C | 3.06 nM
92 | A27G U43C | 4.45 nM
93 | G78U | 6.2 nM
94 | G78A | 13.2 nM
95 | G78C | 43.8 nM
96 | G30A G33A | 27.8 nM

Row | Variant | Kd
97 | A41G U47C | 2.42 nM
98 | U60A | 1.71 nM
99 | U60G | 5.38 nM
100 | U60C | 16.6 nM
101 | A62G | 3.54 nM
102 | A62U | 3.36 nM
103 | A62C | 4 nM
104 | G67A | 14.2 nM
105 | G67U | 9.04 nM
106 | G67C | 11.8 nM
107 | A27G A40G | 2.81 nM
108 | U42C A77G | 13.7 nM
109 | A28G A41G | 2.01 nM
110 | A20G C58U | 11.5 nM
111 | C57U | ≥ 125 nM
112 | C57A | ≥ 125 nM
113 | C57G | ≥ 125 nM
114 | U31C A41G | 3.04 nM
115 | U31A | 4.16 nM
116 | U31G | 3.99 nM
117 | U31C | 4.31 nM
118 | A27G U31C | 4.55 nM
119 | A28G U47A | 3.89 nM
120 | A28G U47C | 1.08 nM

Row | Variant | Kd
121 | C32U A79G | 5.26 nM
122 | C24U C37U | 6.91 nM
123 | A79C | 18.6 nM
124 | A79U | 7.52 nM
125 | A79G | 4.31 nM
126 | C24U A41G | 11.7 nM
127 | A41G U43C | 12.7 nM
128 | U34C A77G | 18 nM
129 | A26G C70U | 0.997 nM
130 | A41C | 10.1 nM
131 | A41G | 5.96 nM
132 | A41U | 4.87 nM
133 | G21A | ≥ 125 nM
134 | G21C | 5.13 nM
135 | G21U | 6 nM
136 | G19A | 48.3 nM
137 | G19C | ≥ 125 nM
138 | G19U | ≥ 125 nM
139 | C37A | 5.05 nM
140 | C37G | 15.5 nM
141 | C37U | 19.1 nM
142 | U34C A41G | 2.74 nM
143 | U47C A79G | 62.1 nM
144 | A28G U31C | 5.74 nM

Row | Variant | Kd
145 | C24U A27G | 7.09 nM
146 | A40G C73U | 4.47 nM
147 | A72G C74U | 7.35 nM
148 | C58U C73U | 0.976 nM
149 | G46C | 58.8 nM
150 | G46U | 29.2 nM
151 | G46A | 18.7 nM
152 | A27G U34C | 9.07 nM
153 | A40G A77G | 4.67 nM
154 | G18A | ≥ 125 nM
155 | G18C | ≥ 125 nM
156 | G18U | ≥ 125 nM
157 | G35C | ≥ 125 nM
158 | G35U | ≥ 125 nM
159 | G35A | ≥ 125 nM
160 | A26U | 4.33 nM
161 | A26C | 4.53 nM
162 | A26G | 4.22 nM
163 | C58U C74U | 5.94 nM
164 | A20G A27G | 4.69 nM
165 | G33U | 35.1 nM
166 | G33C | ≥ 125 nM
167 | G33A | 11.6 nM
